Sampled rows, rich in hits. Any-hit rate of the full collection: about 0.74%.
RGS16-Gao HTS = modulators of RGS16 binding to Galphao, primary screen, biochemical, human proteins, multiplexed bead flow cytometry. bead-based flow cytometry RGS16-Galphao binding, fluorescence; actives lie on both sides. binding response (% of control), % at 10 µM. actives 0.38% (n = 220,000). AID 1441, 2008;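 also: Galphao activated by GDP with aluminum fluoride before binding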
Target sequence (O15492 whole entry, looked up): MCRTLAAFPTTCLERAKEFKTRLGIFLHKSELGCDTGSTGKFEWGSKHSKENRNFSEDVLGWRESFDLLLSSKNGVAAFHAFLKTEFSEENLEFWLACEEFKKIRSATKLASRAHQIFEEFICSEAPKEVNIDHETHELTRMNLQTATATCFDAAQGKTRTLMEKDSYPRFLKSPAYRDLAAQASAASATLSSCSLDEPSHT
Target sequence (P09471 whole entry, looked up): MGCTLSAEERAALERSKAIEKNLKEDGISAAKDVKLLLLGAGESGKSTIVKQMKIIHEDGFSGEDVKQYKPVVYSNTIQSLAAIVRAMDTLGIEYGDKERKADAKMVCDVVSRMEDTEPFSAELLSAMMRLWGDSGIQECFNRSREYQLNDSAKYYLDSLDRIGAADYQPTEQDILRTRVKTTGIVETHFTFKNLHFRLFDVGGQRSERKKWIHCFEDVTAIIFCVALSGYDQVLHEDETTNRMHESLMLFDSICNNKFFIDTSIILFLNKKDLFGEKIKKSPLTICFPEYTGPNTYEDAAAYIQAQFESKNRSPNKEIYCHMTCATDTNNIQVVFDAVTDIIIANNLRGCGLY
Calb biofilm kill = clotrimazole potentiators killing C. albicans biofilm, primary screen, 4-compound mixtures; C. albicans biofilm persisters + clotrimazole, fluorescence viability; primary screen in compound mixtures of four per well; inhibition, % at 7.6 µM; actives 0.02% (n = 120,000); AID 1242, 2008;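 active = inhibition above 30.3% in the primary screen of four-compound pools, then above 30% when the compound was retested; inconclusive = passed the primary limit but could not be retested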;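 also: compounds exposed to preformed 24 h biofilms for 48 h; 0% = untreated biofilm control and 100% = clotrimazole plus chlorhexidine kill blank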
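Incubation: 24 h biofilm formation, then 48 h compound exposure, 37 °C | Material: C. albicans biofilms | Buffer or medium: RPMI/MOPS medium, pH 7.0 | Measured by: 2-h Alamar Blue fluorescence, 535/590 nm excitation/emission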
RGS4-Gao reg = modulators of RGS4 binding to Galphao, primary screen, biochemical, multiplexed bead flow cytometry | actives 0.33% (n = 220,000) | actives lie on both sides | binding response (% of control), % at 10 µM; in the data active = binding response below about 49% or above about 150%; inactive = in between;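 also: fluorescent Galphao activated with aluminum fluoride binding bead-coupled RGS4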
RGS7-Gao = RGS7-Galphao binding modulators, primary screen, biochemical, multiplexed bead flow cytometry | actives 0.35% (n = 220,000) | Guanine nucleotide-binding protein G(o) subunit alpha (Homo sapiens), P09471 | binding response (% of control), % at 10 µM | actives lie on both sides; in the data active = binding response below about 49% or above about 150%; inconclusive = no clear call, values can overlap the other calls; inactive = in between;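 also: fluorescent Galphao held in activated GDP-AlF4 state binding bead-coupled RGS7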
RGS8-Gao reg = RGS8-Galphao binding modulators, primary screen, biochemical, multiplexed bead flow cytometry. Guanine nucleotide-binding protein G(o) subunit alpha (Homo sapiens), P09471. actives lie on both sides. response (percent of control binding), % at 10 µM. actives 0.34% (n = 220,000); in the data active = response below about 60% or above about 140%; inactive = in between;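 also: Galphao activated as the GDP aluminium fluoride complex binding bead-coupled RGS8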
RGS-Gao = modulators of RGS–Galpha-o binding, primary screen, biochemical, multiplexed beads, flow cytometry, RGS4/7/8/16/19 | multiplexed bead flow cytometry | RGS4–Galpha-o binding response, % at 10 µM | shares compounds with RGS16-Gao HTS | actives 99% (n = 1,600);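 also: fluorescently labeled Galpha-o bound to GDP with aluminium fluoride binding biotinylated RGS beads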
Biotin-avidin = disruption of biotin probe capture by avidin, counter-screen for RGS protein interaction modulators, biochemical, flow cytometry, bead-based. shares compounds with RGS16-Gao HTS. streptavidin beads, fluorescein-biotin binding. inhibition, % at 10 µM. 1,700 tested, under 10 active;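 active = inhibition above 50%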;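 also: median green fluorescence of gated singlet beads compared with DMSO control wells; 0% = DMSO wells and 100% = complete loss of bead fluorescence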
RGS8-Gao confirm = RGS8-Galphao binding modulators, confirmation, biochemical, multiplexed bead flow cytometry, single concentration | shares compounds with RGS16-Gao HTS | bead-based flow cytometry RGS8-Galphao binding, fluorescence; actives lie on both sides | binding response (% of control), % at 10 µM | actives 3% (n = 1,700) | AID 1836, 2009; in the data active = binding response below about 72% or above about 130%; inactive = in between;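 also: Galphao activated as GDP AlF4 complex before binding bead RGS8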
RGS7-Gao single = RGS7-Galphao binding modulators, confirmation, biochemical, multiplexed bead flow cytometry, single concentration; AID 1837, 2009; actives 7.8% (n = 1,700); response (percent of control binding), % at 10 µM; bead-based flow cytometry RGS7-Galphao binding; actives lie on both sides; shares compounds with RGS16-Gao HTS; in the data active = response below about 75% or above about 130%; inactive = in between;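 also: fluorescent Galphao activated with GDP and aluminum fluoride binding bead-coupled RGS7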
RGS16-Gao single = modulators of RGS16-Galphao protein binding, confirmation, biochemical, single concentration, multiplexed bead flow cytometry; shares compounds with RGS16-Gao HTS; bead-based flow cytometry; actives lie on both sides; response (% of control binding), % at 10 µM; actives 4% (n = 1,700); AID 1838, 2009; in the data active = response below about 74% or above about 130%; inactive = in between;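 also: Galphao activated as the GDP aluminium fluoride complex binding bead-coupled RGS16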
RGS4-Gao single = modulators of RGS4-Galphao protein binding, confirmation, biochemical, single concentration, multiplexed bead flow cytometry; shares compounds with RGS16-Gao HTS; actives lie on both sides; binding response (% of control), % at 10 µM; actives 4% (n = 1,700); AID 1840, 2009; in the data active = binding response below about 74% or above about 130%; inactive = in between
RGS19-Gao conf = regulators of RGS19-Galphao binding, confirmation, biochemical, single point, multiplexed bead flow cytometry; bead-based flow cytometry RGS19-Galphao binding; actives lie on both sides; shares compounds with RGS16-Gao HTS; actives 5% (n = 1,700); AID 1841, 2009; response (percent of control binding), % at 10 µM; in the data active = response below about 50% or above about 160%; inactive = in between;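 also: 100% = no compound control and 0% = blank background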
* marks the source's active call; other numbers are inactive results; u = inconclusive; x = no result shown; [ ] = dose if it differs, or a comment. Unless noted, no rule for the calls is given here.

SMILES	RGS16-Gao HTS	Calb biofilm kill	RGS4-Gao reg	RGS7-Gao	RGS8-Gao reg	RGS-Gao	Biotin-avidin	RGS8-Gao confirm	RGS7-Gao single	RGS16-Gao single	RGS4-Gao single	RGS19-Gao conf
O=C(NCc1ccccc1)c1cnsn1	6.7*	x	24*	9.6*	13*	x	-1	103	102	102	102	93
COc1ccccc1N(CC(=O)N/N=C/c1ccc(C(=O)O)cc1)S(=O)(=O)c1ccc(C)cc1	102	26	99	u	101	x	x	x	x	x	x	x
Cc1nc2ccccc2n1CCCOc1ccccc1	108	11	102	102	103	x	x	x	x	x	x	x
O=C1CC(/C=C/c2ccncc2)=Nc2ccccc2N1	96	13	117	162*[activator]	96	117*	-2	102	100	103	102	89
Cc1ccc(C2=C(CC(=O)O)C(=O)CC2)cc1	22*	14	92	91	76	92*	0	103	104	101	101	147
O=C(CCCOc1ccc(Cl)cc1Cl)Nc1ccncc1	x	x	x	x	x	x	0	104	96	106	101	99
CC[n+]1c(/C=C/C=C/N(C(C)=O)c2ccccc2)sc2cc(OC)ccc21	143	16	135	155*[activator]	93	135*	x	x	x	x	x	x
O=C(O)COc1c(F)c(F)c(C(F)(F)F)c(F)c1F	105	x	103	99	101	x	x	x	x	x	x	x
FC(F)Oc1ccc(NC(=S)NNc2ccnc3cc(Cl)ccc23)cc1	97	34	100	96	98	x	x	x	x	x	x	x
COc1ccc(C(=O)c2ccc(OC)c(Br)c2)cc1Br	254*[activator]	9	120	120	131	120*	0	99	101	98	100	89
Cc1ccc(NC(=O)Nc2ccc(F)cc2F)c(OC(F)F)c1	108	23	101	101	104	x	x	x	x	x	x	x
COc1ccc(CNc2nc3ccccc3n2C)c(O)c1	102	19	98	u	103	x	x	x	x	x	x	x
CCOC(=O)C1CCN(S(=O)(=O)Cc2ccccc2)CC1	104	x	101	101	102	x	x	x	x	x	x	x
Cc1ccc(-n2c(-c3ccccc3)c[n+]3c2CCc2ccccc2-3)c(C)c1	107	17	104	107	102	x	x	x	x	x	x	x
